From article PMC3969666 (Pharmacognosy Magazine, 2014)

Assays:
[1] = tested on: influenza virus strain A/PR8/34(H1N1); format: cell-based, influenza virus A/PR8/34(H1N1) in MDCK cells
[2] = tested on: Caco-2 cells; test: MTT cytotoxicity test of absorption enhancers with SHL on Caco-2 cells; format: cell-based; details: 24 h, with addition of SHL, tested 0.005-1.28 mg/mL
[3] = tested on: gastrointestinal membrane; test: Gastrointestinal membrane toxicity by morphological observation; format: in vivo; details: rat
Summary of the method: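 Male Sprague–Dawley rats (~250 g) given SHL with or without absorption enhancers by oral gavage. After 8 h exposure, stomach, jejunum and colon were sectioned, with two sections per tissue on each slide. Sections were HE-stained and examined microscopically for mucosal morphology.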

[4] = enhancement of FD4 absorption; ref 17 (Gao et al., 2008); cited from earlier work

## NC(=O)c1ncn([C@@H]2O[C@H](CO)[C@@H](O)[C@H]2O)n1 [ribavirin, Ribavirin]
[1]
  inhibition rate on influenza virus: remarkable increase in inhibition rate

## CCCCCCCCCC(=O)[O-].[Na+] [sodium caprate]
[2]
  concentration safe for the Caco-2 cells: up to 0.64 mg/mL
[3]; oral with SHL, 150 mg/kg
  damage in the small intestine: significant damage in the small intestine
[3]; oral with SHL, 25, 50, 100 mg/kg, 8 h exposure
  change in the morphology of the gastrointestinal membrane: did not cause any significant change
[3]; oral with SHL, different dosages (25-150 mg/kg)
  damage in the gastro and colon tissues: no significant damage

## chitosan hexamer
[4]
  concentration at which absorption enhancing effect is almost saturable: ~0.5 % (w/v)
